What was measured:
[1] = Growth inhibition of VHL-null human RCC4 cells after 4 days by XTT assay; assay type: functional; conditions: RCC4, 96 h
Procedure, shortened: (§1)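 XTT read-out: 5000 cells/well plated, vehicle or drug added next day, 4-day exposure. Then phenol red-free medium with 0.3 mg/mL XTT, 20% FCS and 2.65 μg/mL N-methyldibenzopyrazine methyl sulfate, 1-2 h at 37 °C, absorbance at 450 nm. GI50 by linear interpolation; single determinations in triplicate. Ratio is the intraexperiment RCC4-VHL GI50 / RCC4 GI50.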

[2] = Ratio of IC50 for human RCC4-VHL cells to IC50 for VHL-null human RCC4 cells; assay type: functional; procedure, shortened: as §1

Compound: Cc1cccc(Nc2nc(-c3ccncc3)c(CN3CCOCC3)s2)c1
- GI50 [1]: 2.5 µM
- RatioGI50 [2]: 4.8

Compound: CCOC(=O)c1sc(Nc2cccc(C)c2)nc1-c1ccncc1
- GI50 [1]: > 40 µM

Compound: Cc1cccc(Nc2nc(Cc3cccnc3)cs2)c1
- GI50 [1]: > 40 µM

Compound: Cc1cccc(Nc2nc(-c3ccncc3)c(C(=O)NCCN(C)C)s2)c1
- GI50 [1]: > 40 µM

Compound: Cc1cccc(Nc2nc(-c3ccncc3)c(C(=O)NCCCN3CCOCC3)s2)c1
- GI50 [1]: > 40 µM

Compound: CCc1cc(-c2csc(Nc3cccc(C)c3)n2)ccn1
- GI50 [1]: 6.4 µM
- RatioGI50 [2]: >6.3

Compound: Cc1cccc(Nc2nc(-c3ccncc3)c(C(N)=O)s2)c1
- GI50 [1]: 19.2 µM
- RatioGI50 [2]: >2

Compound: COc1ccc(Nc2nc(-c3ccncc3)cs2)cc1OC
- GI50 [1]: 24 µM
- RatioGI50 [2]: 1.9

Compound: Cc1cccc(Nc2nc(-c3ccncc3)cs2)c1
- GI50 [1]: 2.1 µM
- RatioGI50 [2]: 19

Compound: Oc1ccc(Nc2nc(-c3ccccn3)cs2)cc1
- GI50 [1]: 36 µM
- RatioGI50 [2]: 0.7

Compound: COc1cc(-c2csc(Nc3cccc(C)c3)n2)ccn1
- GI50 [1]: 28.7 µM
- RatioGI50 [2]: 1.2

Compound: Cc1ccc(Nc2nc(-c3ccncc3)cs2)cc1C
- GI50 [1]: 6.5 µM
- RatioGI50 [2]: 6.4

Compound: Cc1ccc(Nc2nc(-c3ccncc3)cs2)cc1O
- GI50 [1]: 12 µM
- RatioGI50 [2]: 4.6

Compound: Cc1cccc(Nc2nc(-c3ccncc3C)cs2)c1
- GI50 [1]: 5.2 µM
- RatioGI50 [2]: >7.7

Compound: COc1ccc(C(=O)Nc2nc(-c3ccncc3)cs2)cc1
- GI50 [1]: > 40 µM

Compound: COc1ccccc1Nc1nc(-c2ccncc2)cs1
- GI50 [1]: 33.4 µM
- RatioGI50 [2]: >1.2

Compound: O=C(Nc1nc(-c2ccncc2)cs1)c1ccccc1
- GI50 [1]: > 40 µM

Compound: Cc1cccc(N(C)c2nc(-c3ccncc3)cs2)c1
- GI50 [1]: 28 µM
- RatioGI50 [2]: 0.6

Compound: N#Cc1ccc(Nc2nc(-c3ccncc3)cs2)cc1
- GI50 [1]: > 40 µM

Compound: Cc1cccc(Nc2nc(-c3ccnc(C#CCO)c3)cs2)c1
- GI50 [1]: 9.3 µM
- RatioGI50 [2]: 1.6

Compound: CCN(CC)Cc1sc(Nc2cccc(C)c2)nc1-c1ccncc1
- GI50 [1]: 13 µM
- RatioGI50 [2]: 1.4

Compound: Cc1cccc(Nc2nc(-c3ccncc3)c(C=O)s2)c1
- GI50 [1]: 15 µM

Compound: c1ccc(Nc2nc(-c3ccccn3)cs2)cc1
- GI50 [1]: 35.1 µM
- RatioGI50 [2]: 0.9

Compound: CCc1cccc(Nc2nc(-c3ccncc3)cs2)c1
- GI50 [1]: 2.5 µM
- RatioGI50 [2]: 9.6

Compound: FC(F)(F)c1ccccc1Nc1nc(-c2ccncc2)cs1
- GI50 [1]: > 40 µM

Compound: Brc1cccc(Nc2nc(-c3ccncc3)cs2)c1
- GI50 [1]: 12.4 µM
- RatioGI50 [2]: >3.2

Compound: Clc1ccc(Nc2nc(-c3ccncc3)cs2)cc1Cl
- GI50 [1]: 13.5 µM
- RatioGI50 [2]: >3

Compound: Cc1cc(C)cc(Nc2nc(-c3ccncc3)cs2)c1
- GI50 [1]: 4.5 µM
- RatioGI50 [2]: >9

Compound: Fc1cccc(Nc2nc(-c3ccncc3)cs2)c1
- GI50 [1]: > 40 µM

Compound: FC(F)(F)c1cccc(Nc2nc(-c3ccncc3)cs2)c1
- GI50 [1]: > 40 µM

Compound: Cc1sc(Nc2ccc3c(c2)CCC3)nc1-c1ccncc1
- GI50 [1]: 12 µM
- RatioGI50 [2]: 1.5

Compound: COc1cccc(Nc2nc(-c3ccncc3)cs2)c1
- GI50 [1]: 3 µM
- RatioGI50 [2]: 17

Compound: Cc1cccc(Nc2nc(-c3ccncc3N)cs2)c1
- GI50 [1]: > 40 µM

Compound: Cc1cccc(Nc2nc(-c3ccncc3F)cs2)c1
- GI50 [1]: 2 µM
- RatioGI50 [2]: >20

Compound: OCc1sc(Nc2ccc3c(c2)CCC3)nc1-c1ccncc1
- GI50 [1]: 6.8 µM
- RatioGI50 [2]: 1.4

Compound: Cc1cccc(C)c1Nc1nc(-c2ccncc2)cs1
- GI50 [1]: > 40 µM

Compound: Cc1cccc(Nc2nc(Cc3ccncc3)cs2)c1
- GI50 [1]: 20.3 µM
- RatioGI50 [2]: 24.4

Compound: CCc1cnccc1-c1csc(Nc2cccc(C)c2)n1
- GI50 [1]: 6.2 µM
- RatioGI50 [2]: 2.8

Compound: OCc1sc(Nc2ccccc2)nc1-c1ccncc1
- GI50 [1]: 30 µM
- RatioGI50 [2]: >1.3

Compound: OCCc1ccc(Nc2nc(-c3ccncc3)cs2)cc1
- GI50 [1]: 5 µM
- RatioGI50 [2]: 16

Compound: Cc1cccc(Nc2nc(-c3ccncc3)c(CCCO)s2)c1
- GI50 [1]: 3.6 µM
- RatioGI50 [2]: 3.7

Compound: COc1ccc(Nc2nc(-c3ccncc3)cs2)cc1
- GI50 [1]: 14 µM
- RatioGI50 [2]: 3.6

Compound: Fc1cccc(F)c1Nc1nc(-c2ccncc2)cs1
- GI50 [1]: > 40 µM

Compound: O=[N+]([O-])c1cccc(Nc2nc(-c3ccncc3)cs2)c1
- GI50 [1]: > 40 µM

Compound: Cc1cccc(Nc2nc(-c3ccnc(Cl)c3)cs2)c1
- GI50 [1]: 2.2 µM
- RatioGI50 [2]: 3.8

Compound: Cc1cccc(Nc2nc(-c3ccncc3CCCO)cs2)c1
- GI50 [1]: 6.8 µM
- RatioGI50 [2]: >5.9

Compound: Cc1cccc(Nc2nc(-c3ccncc3)c(C)s2)c1
- GI50 [1]: 10 µM
- RatioGI50 [2]: >4

Compound: Cc1cccc(Nc2nc(-c3ccncc3Br)cs2)c1
- GI50 [1]: 3.9 µM
- RatioGI50 [2]: >10

Compound: Cc1cccc(Nc2nc(-c3ccnc(Br)c3)cs2)c1
- GI50 [1]: 2 µM
- RatioGI50 [2]: 4.3

Compound: Cc1cccc(Nc2nc(-c3cc(Cl)nc(Cl)c3)cs2)c1
- GI50 [1]: 15 µM
- RatioGI50 [2]: 2.3

Compound: Cc1cccc(Nc2nc(-c3ccccn3)cs2)c1
- GI50 [1]: 37 µM
- RatioGI50 [2]: 0.9

Source: ChEMBL document CHEMBL1154748, “4-Pyridylanilinothiazoles that selectively target von Hippel-Lindau deficient renal cell carcinoma cells by inducing autophagic cell death” (2010)
